# Results published in ChEMBL document CHEMBL2062460, “Disubstituted thiourea derivatives and their activity on CNS: synthesis and biological evaluation” (Eur J Med Chem, 2012).
# The source made the active and inactive calls. No cut-off for these calls is given here.
# Columns and labels:
# [1] = test system: Staphylococcus epidermidis; test: Antibacterial activity against Staphylococcus epidermidis ATCC 12228 at 400 ug/disc after 18 hrs by disc diffusion method; assay type: functional
# Summary of the method: (§1)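 Disc diffusion per CLSI on Mueller–Hinton II agar; 9 mm paper discs loaded from methanol or DMSO solutions to 400 µg per disc, dried; growth inhibition zone diameter read after 18 h at 35 °C.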
# Enterococcus hirae [2] = test: Antibacterial activity against Enterococcus hirae ATCC 10541 at 400 ug/disc after 18 hrs by disc diffusion method; assay type: functional; conditions: ATCC 10541, 18 h, read-out: DIZ; summary of the method: as §1
# Staphylococcus aureus [3] = test: Antibacterial activity against Staphylococcus aureus NCTC 4163 at 400 ug/disc after 18 hrs by disc diffusion method; assay type: functional; conditions: NCTC 4163, 18 h, read-out: DIZ; summary of the method: as §1
# Bacillus cereus = test: Antibacterial activity against Bacillus cereus ATCC 11778 at 400 ug/disc after 18 hrs by disc diffusion method; assay type: functional; conditions: ATCC 11778, 18 h, read-out: DIZ; summary of the method: as §1
# Escherichia coli = test: Antibacterial activity against Escherichia coli NCTC 8196 at 400 ug/disc after 18 hrs by disc diffusion method; assay type: functional, organism-based; summary of the method: as §1
# Candida albicans = test: Antifungal activity against Candida albicans ATCC 10231 at 400 ug/disc after 18 hrs by disc diffusion method; assay type: functional, organism-based
# Summary of the method: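 Yeasts tested by disc diffusion (CLSI) on RPMI agar with 2% glucose; 9 mm paper discs bearing 400 µg compound from methanol or DMSO solution; inhibition zone diameter read after 18 h at 35 °C.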
# Staphylococcus aureus [4] = test: Antibacterial activity against Staphylococcus aureus ATCC 6538 after 18 hrs by twofold serial agar dilution technique; assay type: functional; conditions: ATCC 6538, 18 h
# Summary of the method: (§2)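 Twofold serial agar dilution on Mueller–Hinton II agar, following CLSI guidelines. Compounds were dissolved in methanol or DMSO and tested at final agar concentrations of 3.125–400 µg/mL. Final inoculum was 10^4 CFU/mL.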
# Staphylococcus aureus [5] = test: Antibacterial activity against Staphylococcus aureus ATCC 29213 after 18 hrs by twofold serial agar dilution technique; assay type: functional; conditions: ATCC 29213, 18 h; summary of the method: as §2
# [6] = test system: Staphylococcus epidermidis; test: Antibacterial activity against Staphylococcus epidermidis ATCC 12228 after 18 hrs by twofold serial agar dilution technique; assay type: functional; conditions: ATCC 12228, 18 h; summary of the method: as §2
# Enterococcus hirae [7] = test: Antibacterial activity against Enterococcus hirae ATCC 10541 after 18 hrs by twofold serial agar dilution technique; assay type: functional; conditions: ATCC 10541, 18 h
# Micrococcus luteus [8] = test: Antibacterial activity against Micrococcus luteus ATCC 9341 after 18 hrs by twofold serial agar dilution technique; assay type: functional; conditions: ATCC 9341, 18 h
# Micrococcus luteus [9] = test: Antibacterial activity against Micrococcus luteus ATCC 10240 after 18 hrs by twofold serial agar dilution technique; assay type: functional; conditions: ATCC 10240, 18 h
# Staphylococcus aureus [10] = test: Antibacterial activity against methicillin-susceptible Staphylococcus aureus clinical isolate 256/08 after 18 hrs by twofold serial agar dilution technique; assay type: functional; conditions: clinical isolate 256/08, 18 h
# Summary of the method: (§3)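 Clinical isolates came from patients in Warsaw Medical University Hospitals and were classed as methicillin-susceptible or -resistant. MIC was determined by twofold serial agar dilution on Mueller–Hinton II agar (CLSI), 3.125–400 µg/mL in agar, with compounds in methanol or DMSO. Inoculum was 10^4 CFU/mL and plates were read after 18 h at 35 °C.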
# Staphylococcus aureus [11] = test: Antibacterial activity against methicillin-susceptible Staphylococcus aureus clinical isolate 261/08 after 18 hrs by twofold serial agar dilution technique; assay type: functional; conditions: clinical isolate 261/08, 18 h; summary of the method: as §3
# Staphylococcus aureus [12] = test: Antibacterial activity against methicillin-susceptible Staphylococcus aureus clinical isolate 267/08 after 18 hrs by twofold serial agar dilution technique; assay type: functional; conditions: clinical isolate 267/08, 18 h; summary of the method: as §3
# Staphylococcus aureus [13] = test: Antibacterial activity against methicillin-susceptible Staphylococcus aureus clinical isolate 268/08 after 18 hrs by twofold serial agar dilution technique; assay type: functional; conditions: clinical isolate 268/08, 18 h; summary of the method: as §3
# Staphylococcus aureus [14] = test: Antibacterial activity against methicillin-susceptible Staphylococcus aureus clinical isolate 367/09 after 18 hrs by twofold serial agar dilution technique; assay type: functional; conditions: clinical isolate 367/09, 18 h; summary of the method: as §3
# Staphylococcus aureus [15] = test: Antibacterial activity against methicillin-susceptible Staphylococcus aureus clinical isolate 369/09 after 18 hrs by twofold serial agar dilution technique; assay type: functional; conditions: clinical isolate 369/09, 18 h; summary of the method: as §3
# Staphylococcus aureus [16] = test: Antibacterial activity against methicillin-resistant Staphylococcus aureus clinical isolate 277/08 after 18 hrs by twofold serial agar dilution technique; assay type: functional; conditions: clinical isolate 277/08, 18 h; summary of the method: as §3
# Staphylococcus aureus [17] = test: Antibacterial activity against methicillin-resistant Staphylococcus aureus clinical isolate 309/08 after 18 hrs by twofold serial agar dilution technique; assay type: functional; conditions: clinical isolate 309/08, 18 h; summary of the method: as §3
# Staphylococcus aureus [18] = test: Antibacterial activity against methicillin-resistant Staphylococcus aureus clinical isolate 356/09 after 18 hrs by twofold serial agar dilution technique; assay type: functional; conditions: clinical isolate 356/09, 18 h; summary of the method: as §3
# Staphylococcus aureus [19] = test: Antibacterial activity against methicillin-resistant Staphylococcus aureus clinical isolate 357/09 after 18 hrs by twofold serial agar dilution technique; assay type: functional; conditions: clinical isolate 357/09, 18 h; summary of the method: as §3
# [20] = test system: Staphylococcus epidermidis; test: Antibacterial activity against methicillin-resistant Staphylococcus epidermidis clinical isolate 311/08 after 18 hrs by twofold serial agar dilution technique; assay type: functional; conditions: clinical isolate 311/08, 18 h; summary of the method: as §3
# [21] = test system: Staphylococcus epidermidis; test: Antibacterial activity against methicillin-resistant Staphylococcus epidermidis clinical isolate 316/08 after 18 hrs by twofold serial agar dilution technique; assay type: functional; conditions: clinical isolate 316/08, 18 h; summary of the method: as §3
# [22] = test system: Staphylococcus epidermidis; test: Antibacterial activity against methicillin-resistant Staphylococcus epidermidis clinical isolate 318/08 after 18 hrs by twofold serial agar dilution technique; assay type: functional; conditions: clinical isolate 318/08, 18 h; summary of the method: as §3
# [23] = test system: Staphylococcus epidermidis; test: Antibacterial activity against methicillin-resistant Staphylococcus epidermidis clinical isolate 343/09 after 18 hrs by twofold serial agar dilution technique; assay type: functional; conditions: clinical isolate 343/09, 18 h; summary of the method: as §3
# [24] = Cytotoxicity against human MT4 cells after 96 hrs by MTT assay; assay type: cell-based
smiles,measurement,setting,value
Fc1cccc(NC(=S)Nc2nc[nH]n2)c1,zone of inhibition at 400 µg/disc,"[1]; ATCC 12228, 18 h, read-out: DIZ",22 mm
same,zone of inhibition at 400 µg/disc,Enterococcus hirae [2],16 mm
same,zone of inhibition at 400 µg/disc,Staphylococcus aureus [3],16 mm
same,zone of inhibition at 400 µg/disc,Bacillus cereus,14 mm
same,diameter of the inhibition zone (DIZ),Escherichia coli,inactive
same,diameter of the inhibition zone (DIZ),Candida albicans,inactive
same,MIC,Staphylococcus aureus [4],100 µg/mL
same,MIC,Staphylococcus aureus [5],50 µg/mL
same,MIC,[6],50 µg/mL
same,MIC,Enterococcus hirae [7],400 µg/mL
same,MIC,Micrococcus luteus [8],50 µg/mL
same,MIC,Micrococcus luteus [9],50 µg/mL
same,MIC,Staphylococcus aureus [10],25 µg/mL
same,MIC,Staphylococcus aureus [11],25 µg/mL
same,MIC,Staphylococcus aureus [12],25 µg/mL
same,MIC,Staphylococcus aureus [13],25 µg/mL
same,MIC,Staphylococcus aureus [14],12.5 µg/mL
same,MIC,Staphylococcus aureus [15],12.5 µg/mL
same,MIC,Staphylococcus aureus [16],12.5 µg/mL
same,MIC,Staphylococcus aureus [17],12.5 µg/mL
same,MIC,Staphylococcus aureus [18],12.5 µg/mL
same,MIC,Staphylococcus aureus [19],25 µg/mL
S=C(Nc1ccc(I)cc1)Nc1nc[nH]n1,diameter of the inhibition zone (DIZ),[1],inactive
same,zone of inhibition at 400 µg/disc,Enterococcus hirae [2],13 mm
same,zone of inhibition at 400 µg/disc,Staphylococcus aureus [3],12 mm
same,zone of inhibition at 400 µg/disc,Bacillus cereus,13 mm
same,diameter of the inhibition zone (DIZ),Escherichia coli,inactive
same,diameter of the inhibition zone (DIZ),Candida albicans,inactive
same,MIC,Staphylococcus aureus [4],25 µg/mL
same,MIC,Staphylococcus aureus [5],25 µg/mL
same,MIC,[6],25 µg/mL
same,MIC,Enterococcus hirae [7],400 µg/mL
same,MIC,Micrococcus luteus [8],12.5 µg/mL
same,MIC,Micrococcus luteus [9],12.5 µg/mL
same,MIC,Staphylococcus aureus [10],25 µg/mL
same,MIC,Staphylococcus aureus [11],25 µg/mL
same,MIC,Staphylococcus aureus [12],25 µg/mL
same,MIC,Staphylococcus aureus [13],25 µg/mL
same,MIC,Staphylococcus aureus [14],25 µg/mL
same,MIC,Staphylococcus aureus [15],50 µg/mL
same,MIC,Staphylococcus aureus [16],25 µg/mL
same,MIC,Staphylococcus aureus [17],25 µg/mL
same,MIC,Staphylococcus aureus [18],50 µg/mL
same,MIC,Staphylococcus aureus [19],50 µg/mL
same,MIC,[20],50 µg/mL
same,MIC,[21],50 µg/mL
same,MIC,[22],12.5 µg/mL
same,MIC,[23],50 µg/mL
same,CC50 at 96 h,[24],46 µM
